According to article PMC7172969 (Journal of Hepatology, 2016):

What was measured:
HBV replication = HBV replication assay in HepG2.2.15.7 cells; type: cell-based, hepatitis B virus; conditions: six days, ETV 1 μM, CsA and its derivatives 8 μM
Outline: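 HepG2.2.15.7 cells support HBV replication but not entry. They were treated for six days with test compound (8 μM), entecavir 1 μM as positive control, or DMSO 0.16%. HBV DNA released into the culture supernatant was then quantified by real-time PCR.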

HBV (genotype D) = assay: HBV infection assay in HepG2-hNTCP-C4 cells; type: cell-based, hepatitis B virus; conditions: same concentration conditions (40 and 100 μM)
Outline: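 HepG2-hNTCP-C4 cells were inoculated with genotype D HBV from Hep38.7-Tet culture supernatant at 6000 GEq/cell in 4% PEG8000. Test compound (8 μM), preS1 peptide (100 nM) or DMSO 0.16% was present for 16 h. Cells were washed and cultured 12 more days without compound. On day 13, supernatant HBs was measured by ELISA and intracellular HBc by immunofluorescence with image quantification. MTT viability was run in parallel.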

NTCP = target: T1, NTCP (Homo sapiens, UniProt Q14973); assay: NTCP transporter assay; type: cell-based; conditions: HepG2-hNTCP-C4 cells, sulfobromophthalein 40 and 100 μM
T1 sequence (Q14973 1-349): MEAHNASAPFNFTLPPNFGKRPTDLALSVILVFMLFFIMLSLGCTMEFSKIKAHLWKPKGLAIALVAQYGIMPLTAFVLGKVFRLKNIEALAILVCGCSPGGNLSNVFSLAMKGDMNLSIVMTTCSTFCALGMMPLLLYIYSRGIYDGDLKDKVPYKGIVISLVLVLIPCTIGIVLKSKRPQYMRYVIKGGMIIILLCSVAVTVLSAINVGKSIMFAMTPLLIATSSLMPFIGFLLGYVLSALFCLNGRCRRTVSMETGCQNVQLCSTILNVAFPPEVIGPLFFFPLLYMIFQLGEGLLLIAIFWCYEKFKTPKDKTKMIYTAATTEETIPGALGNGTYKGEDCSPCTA

Compound	HBV DNA released into the culture supernatant (HBV replication)	HBV infection (HBV (genotype D))	bile acid uptake in sodium-containing condition (NTCP)
C=C1[C@H](CO)[C@@H](O)C[C@@H]1n1cnc2c(=O)[nH]c(N)nc21 [entecavir]	significantly reduced	–	–
O=C1OC(c2ccc(O)c(S(=O)(=O)O)c2)(c2ccc(O)c(S(=O)(=O)O)c2)c2c(Br)c(Br)c(Br)c(Br)c21 [sulfobromophthalein, Sulfobromophthalein]	–	did not inhibit HBV infection	impaired the bile acid uptake
